Test results published in ChEMBL document CHEMBL1126849, “Synthesis of A-ring fluorinated derivatives of (17 alpha,20E/Z)-[125I]iodovinylestradiols: effect on receptor binding and receptor-mediated target tissue uptake” (J Med Chem, 1993).

What was measured:
Rattus norvegicus [1] = assay: Biodistribution in fat of immature female rat after 3 hour administration of 3 micro Ci (111 kBq) in the absence of 60 microg estradiol; type: ADME, organism-based, Adipose tissue; conditions: in vivo
How it was run: (§1)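 Immature female Long Evans rats (21–24 days, 45–70 g), unanesthetized in retention cages, given 3 µCi (111 kBq) 125I-labeled steroid i.v. via lateral tail vein. Vehicle was ethanol diluted in saline containing 1% Tween-80, giving 9% ethanol final. The blocking group received 60 µg unlabeled estradiol co-injected. Rats were killed under ether by axillary bleeding, and tissues were KCl-washed and gamma-counted. Data are %ID/g, mean ± SE, n=3–5.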

Rattus norvegicus [2] = assay: Biodistribution in blood of immature female rat after 1 hr administration of 3 micro Ci (111 kBq) in the presence of (+E2); type: ADME, organism-based; conditions: in vivo; how it was run: as §1
Rattus norvegicus [3] = assay: Biodistribution in thyroid of immature female rat after 12 hour administration of 3 micro Ci (111 kBq) in the absence of 60 microg estradiol; type: ADME, organism-based, Thyroid gland; conditions: in vivo
How it was run: (§2)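 Immature female Long Evans rats (21–24 days, 45–70 g), three to five per group, given 125I-labeled steroid (3 μCi, 111 kBq) by lateral tail vein without anesthesia. Vehicle: ethanol diluted in saline with 1% Tween-80, final ethanol 9%, 0.22 μm filtered. +E2 groups received 60 μg unlabeled estradiol co-injected. Killed under ether at set times; tissues KCl-washed, blotted, weighed, gamma counted; %ID/g, mean with SE.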

Rattus norvegicus [4] = assay: Biodistribution in thyroid of immature female rat after 3 hour administration of 3 micro Ci (111 kBq) in the absence of 60 microg estradiol; type: ADME, organism-based, Thyroid gland; conditions: in vivo; how it was run: as §2
Rattus norvegicus [5] = assay: Biodistribution in lungs of immature female rat after 5 hour administration of 3 micro Ci (111 kBq) in the absence of 60 microg estradiol; type: ADME, organism-based, Lung; conditions: in vivo; how it was run: as §2
Rattus norvegicus [6] = assay: Biodistribution in spleen of immature female rat after 5 hour administration of 3 micro Ci (111 kBq) in the absence of 60 microg estradiol; type: ADME, organism-based; conditions: in vivo; how it was run: as §2
Rattus norvegicus [7] = assay: Biodistribution in uterus / blood of immature female rat after 1 hr administration of 3 micro Ci (111 kBq) in the presence of (+E2); type: ADME, organism-based; conditions: in vivo
How it was run: (§3)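 Same in vivo procedure: immature female Long Evans rats (21–24 days), three to five per group, 3 μCi (111 kBq) tracer i.v. via tail vein in 9% ethanol/saline/1% Tween-80, ± 60 μg estradiol co-injected at 1 h. Uterus %ID/g (gamma counting) divided by blood, or by nontarget organ (muscle, spleen, lungs), %ID/g to give ratios.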

Rattus norvegicus [8] = assay: Biodistribution in uterus of immature female rat after 12 hour administration of 3 micro Ci (111 kBq) in the absence of 60 microg estradiol; type: ADME, organism-based; conditions: in vivo
How it was run: (§4)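 Immature female Long Evans rats (21–24 days, 45–70 g), 3–5 per group, unanesthetized in retention cages, given 3 μCi (111 kBq) 125I-labeled steroid by lateral tail vein. Vehicle: ethanol diluted with saline containing 1% Tween-80, final ethanol 9%. +E2 group co-injected 60 μg unlabeled estradiol (1 h only). Killed under ether; tissues KCl-washed, weighed, gamma-counted. Output: %ID/g (mean, SE) and uterus to blood or nontarget (muscle, spleen, lungs) ratios.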

Rattus norvegicus [9] = assay: Biodistribution in liver of immature female rat after 5 hour administration of 3 micro Ci (111 kBq) in the absence of 60 microg estradiol; type: ADME, organism-based; conditions: in vivo; how it was run: as §1
Rattus norvegicus [10] = assay: Biodistribution in uterus / spleen, muscle, lungs of immature female rat after 1 hr administration of 3 micro Ci (111 kBq) in the presence of (+E2); type: ADME, organism-based; conditions: in vivo; how it was run: as §3
Rattus norvegicus [11] = assay: Biodistribution in uterus / blood of immature female rat after 1 hr administration of 3 micro Ci (111 kBq) in the absence of 60 microg estradiol; type: ADME, organism-based; conditions: in vivo; how it was run: as §3
Rattus norvegicus [12] = assay: Biodistribution in uterus / spleen, muscle, lungs of immature female rat after 12 hour administration of 3 micro Ci (111 kBq) in the absence of 60 microg estradiol; type: ADME, organism-based; conditions: in vivo; how it was run: as §4
Rattus norvegicus [13] = assay: Biodistribution in uterus of immature female rat after 3 hour administration of 3 micro Ci (111 kBq) in the absence of 60 microg estradiol; type: ADME, organism-based; conditions: in vivo; how it was run: as §4
Rattus norvegicus [14] = assay: Biodistribution in spleen of immature female rat after 1 hr administration of 3 micro Ci (111 kBq) in the presence of (+E2); type: ADME, organism-based; conditions: in vivo; how it was run: as §2
Rattus norvegicus [15] = assay: Biodistribution in lungs of immature female rat after 12 hour administration of 3 micro Ci (111 kBq) in the absence of 60 microg estradiol; type: ADME, organism-based, Lung; conditions: in vivo; how it was run: as §2
Rattus norvegicus [16] = assay: Biodistribution in thyroid of immature female rat after 1 hr administration of 3 micro Ci (111 kBq) in the absence of 60 microg estradiol; type: ADME, organism-based, Thyroid gland; conditions: in vivo; how it was run: as §2
Rattus norvegicus [17] = assay: Biodistribution in liver of immature female rat after 1 hr administration of 3 micro Ci (111 kBq) in the presence of (+E2); type: ADME, organism-based; conditions: in vivo; how it was run: as §1
[18] = molecular target: Estrogen receptor (Mus musculus) (UniProt O08537+P19785); assay: Relative binding affinity (RBA) against murine cytoplasmic estrogen receptor incubated at 0-4 degree Celsius for 18 hours; type: protein assay
Chain of Estrogen receptor (Mus musculus) (O08537 whole entry, looked up): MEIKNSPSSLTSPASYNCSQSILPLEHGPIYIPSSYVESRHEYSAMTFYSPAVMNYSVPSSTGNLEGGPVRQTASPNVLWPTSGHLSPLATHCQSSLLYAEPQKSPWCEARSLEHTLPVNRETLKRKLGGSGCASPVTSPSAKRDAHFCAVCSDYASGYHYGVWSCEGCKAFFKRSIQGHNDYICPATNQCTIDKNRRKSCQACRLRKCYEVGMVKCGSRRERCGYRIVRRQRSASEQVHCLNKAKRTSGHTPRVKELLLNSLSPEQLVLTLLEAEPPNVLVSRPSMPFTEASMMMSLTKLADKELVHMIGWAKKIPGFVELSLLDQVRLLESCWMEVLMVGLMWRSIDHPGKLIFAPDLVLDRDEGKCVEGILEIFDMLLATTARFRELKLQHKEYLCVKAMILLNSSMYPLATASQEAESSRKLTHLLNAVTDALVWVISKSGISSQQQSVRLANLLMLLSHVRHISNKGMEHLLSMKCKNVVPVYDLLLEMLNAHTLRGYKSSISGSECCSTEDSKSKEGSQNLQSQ
Chain of Estrogen receptor (Mus musculus) (P19785 whole entry, looked up): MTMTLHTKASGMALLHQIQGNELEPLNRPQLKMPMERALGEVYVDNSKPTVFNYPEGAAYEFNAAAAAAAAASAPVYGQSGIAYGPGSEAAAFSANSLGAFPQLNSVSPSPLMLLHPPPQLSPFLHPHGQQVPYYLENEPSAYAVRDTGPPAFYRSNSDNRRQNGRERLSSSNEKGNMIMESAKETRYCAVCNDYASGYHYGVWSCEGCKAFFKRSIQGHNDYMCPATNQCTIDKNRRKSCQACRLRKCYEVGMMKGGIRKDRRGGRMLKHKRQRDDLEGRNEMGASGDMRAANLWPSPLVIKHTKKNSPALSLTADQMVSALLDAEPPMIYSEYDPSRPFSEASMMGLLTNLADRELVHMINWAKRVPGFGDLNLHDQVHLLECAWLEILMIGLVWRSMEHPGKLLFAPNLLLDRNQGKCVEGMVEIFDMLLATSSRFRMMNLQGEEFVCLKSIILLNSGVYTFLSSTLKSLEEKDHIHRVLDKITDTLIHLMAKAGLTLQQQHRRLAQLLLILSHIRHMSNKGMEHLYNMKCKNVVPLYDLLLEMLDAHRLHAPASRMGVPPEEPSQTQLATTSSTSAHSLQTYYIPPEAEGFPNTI
How it was run: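 Competitive binding on murine uterine cytoplasmic extract with 20 nM [3H]estradiol and competitor steroids at 2 nM–20 μM, incubated 18 h at 0–4 °C. RBA = 100 × ratio of […] concentration giving 50% competition for specific binding. Mean of three experiments with SD.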

Rattus norvegicus [19] = assay: Biodistribution in uterus of immature female rat after 5 hour administration of 3 micro Ci (111 kBq) in the absence of 60 microg estradiol; type: ADME, organism-based; conditions: in vivo; how it was run: as §4
Rattus norvegicus [20] = assay: Biodistribution in uterus / blood of immature female rat after 5 hour administration of 3 micro Ci (111 kBq) in the absence of 60 microg estradiol; type: ADME, organism-based; conditions: in vivo; how it was run: as §3
Rattus norvegicus [21] = assay: Biodistribution in fat of immature female rat after 12 hour administration of 3 micro Ci (111 kBq) in the absence of 60 microg estradiol; type: ADME, organism-based, Adipose tissue; conditions: in vivo; how it was run: as §1
Rattus norvegicus [22] = assay: Biodistribution in kidney of immature female rat after 5 hour administration of 3 micro Ci (111 kBq) in the absence of 60 microg estradiol; type: ADME, organism-based; conditions: in vivo; how it was run: as §1
Rattus norvegicus [23] = assay: Biodistribution in uterus / blood of immature female rat after 3 hour administration of 3 micro Ci (111 kBq) in the absence of 60 microg estradiol; type: ADME, organism-based; conditions: in vivo; how it was run: as §3
Rattus norvegicus [24] = assay: Biodistribution in spleen of immature female rat after 1 hr administration of 3 micro Ci (111 kBq) in the absence of 60 microg estradiol; type: ADME, organism-based; conditions: in vivo; how it was run: as §2
Rattus norvegicus [25] = assay: Biodistribution in uterus of immature female rat after 1 hr administration of 3 micro Ci (111 kBq) in the presence of (+E2); type: ADME, organism-based; conditions: in vivo; how it was run: as §4
Rattus norvegicus [26] = assay: Biodistribution in lungs of immature female rat after 1 hr administration of 3 micro Ci (111 kBq) in the presence of (+E2); type: ADME, organism-based, Lung; conditions: in vivo; how it was run: as §1
Rattus norvegicus [27] = assay: Biodistribution in fat of immature female rat after 1 hr administration of 3 micro Ci (111 kBq) in the absence of 60 microg estradiol; type: ADME, organism-based, Adipose tissue; conditions: in vivo; how it was run: as §1
Rattus norvegicus [28] = assay: Biodistribution in lungs of immature female rat after 3 hour administration of 3 micro Ci (111 kBq) in the absence of 60 microg estradiol; type: ADME, organism-based, Lung; conditions: in vivo; how it was run: as §2
Rattus norvegicus [29] = assay: Biodistribution in muscle of immature female rat after 3 hour administration of 3 micro Ci (111 kBq) in the absence of 60 microg estradiol; type: ADME, organism-based, Muscle tissue; conditions: in vivo; how it was run: as §2
Rattus norvegicus [30] = assay: Biodistribution in fat of immature female rat after 1 hr administration of 3 micro Ci (111 kBq) in the presence of (+E2); type: ADME, organism-based, Adipose tissue; conditions: in vivo; how it was run: as §1

ID/g (Rattus norvegicus [1]) [%]	ID/g (Rattus norvegicus [2]) [%]	ID/g (Rattus norvegicus [3]) [%]	ID/g (Rattus norvegicus [4]) [%]	ID/g (Rattus norvegicus [5]) [%]	ID/g (Rattus norvegicus [6]) [%]	uterus/blood %ID/g ratio (Rattus norvegicus [7]) [%]	ID/g (Rattus norvegicus [8]) [%]	ID/g (Rattus norvegicus [9]) [%]	uterus-to-nontarget tissue uptake ratio (Rattus norvegicus [10]) [%]	uterus-to-blood ratio of %ID/g (Rattus norvegicus [11]) [%]	uterus to nontarget tissue ratio (Rattus norvegicus [12]) [%]	ID/g (Rattus norvegicus [13]) [%]	ID/g (Rattus norvegicus [14]) [%]	ID/g (Rattus norvegicus [15]) [%]	ID/g (Rattus norvegicus [16]) [%]	ID/g (Rattus norvegicus [17]) [%]	RBA [18]	ID/g (Rattus norvegicus [19]) [%]	uterus to blood ratio (Rattus norvegicus [20]) [%]	SMILES	further results
2.21	0.58	365	75.3	0.24	0.2	1.2	2.51	1.16	0.51	7.34	20.54	5.44	1	0.12	39	2.58	53.7	3.67	12.09	C[C@]12CC[C@@H]3c4cc(F)c(O)cc4CC[C@H]3[C@@H]1CC[C@@]2(O)/C=C\I	ID/g (Rattus norvegicus [21]): 0.19%; ID/g (Rattus norvegicus [22]): 0.3%; uterus to blood %ID/g ratio (unitless) (Rattus norvegicus [23]): 12.98%; ID/g (Rattus norvegicus [24]): 0.55%; ID/g (Rattus norvegicus [25]): 0.68%; ID/g (Rattus norvegicus [26]): 0.75%; ID/g (Rattus norvegicus [27]): 2.19%; ID/g (Rattus norvegicus [28]): 0.39%; ID/g (Rattus norvegicus [29]): 0.28%; ID/g (Rattus norvegicus [30]): 2.88%
1.96	0.55	488	87.39	0.56	0.4	1.65	6.02	1.64	1.21	15.19	31.56	7.96	0.56	0.8	42.2	3.04	66.9	10.22	22.6	C[C@]12CC[C@@H]3c4ccc(O)c(F)c4CC[C@H]3[C@@H]1CC[C@@]2(O)/C=C\I	ID/g (Rattus norvegicus [21]): 0.75%; ID/g (Rattus norvegicus [22]): 0.58%; uterus to blood %ID/g ratio (unitless) (Rattus norvegicus [23]): 17.08%; ID/g (Rattus norvegicus [24]): 1.02%; ID/g (Rattus norvegicus [25]): 0.86%; ID/g (Rattus norvegicus [26]): 1.14%; ID/g (Rattus norvegicus [27]): 4.3%; ID/g (Rattus norvegicus [28]): 0.85%; ID/g (Rattus norvegicus [29]): 0.82%; ID/g (Rattus norvegicus [30]): 3.41%
1.59	0.81	385	128	0.28	0.17	1.02	0.43	1.21	1.17	5.42	5.4	4.24	0.51	0.1	71.61	3.06	55.9	1.82	9.01	C[C@]12CC[C@@H]3c4ccc(O)c(F)c4CC[C@H]3[C@@H]1CC[C@@]2(O)/C=C/I	ID/g (Rattus norvegicus [21]): 0.3%; ID/g (Rattus norvegicus [22]): 0.26%; uterus to blood %ID/g ratio (unitless) (Rattus norvegicus [23]): 4.56%; ID/g (Rattus norvegicus [24]): 0.59%; ID/g (Rattus norvegicus [25]): 0.77%; ID/g (Rattus norvegicus [26]): 0.75%; ID/g (Rattus norvegicus [27]): 2.97%; ID/g (Rattus norvegicus [28]): 0.57%; ID/g (Rattus norvegicus [29]): 0.31%; ID/g (Rattus norvegicus [30]): 1.14%
